Records with an inconclusive call do not appear. Calls of active or inactive are those of the source.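 The calls were made as follows: active = compounds raising caspase signal with fitted AC50 no more than tenfold above the top tested dose; inconclusive = flat curve at 30 to 70% activity, or unusable fit; inactive = the rest.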
System: MEF WT non-primed, caspase-Glo luminescence, 3 h
Assay: caspase activity of non-primed cells – cell-based, caspase-Glo luminescence, 3 h, counter-screen for Bcl2-A1 inhibitor project, dose response (AID 449761)
Procedure, shortened: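 Incubation: 3 h compound at 37 °C, 1 h reagent at RT / System: Non-primed wild-type MEF cells / Signal: CaspaseGlo luminescence, reagent diluted 1:1 in 50 mM HEPES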

SMILES	AC50
COc1cc(/C=C2/C(=N)N3C=CSC3=NC2=O)ccc1OCCCOc1cc(C)ccc1C	22.4 µM
C=CC(=O)Nc1ccc(CN2C(=O)N(c3c(Cl)c(OC)cc(OC)c3Cl)Cc3cnc(NCCCCN(CC)CC)nc32)cc1	> 35 µM (inactive)
CN(C)CCCN(C(=O)c1cc2cc([N+](=O)[O-])ccc2s1)c1nc2cc3c(cc2s1)OCCO3	> 35 µM (inactive)
COc1cc(NC(=O)c2ccccc2)c(OC)cc1NC(=O)Cc1ccc(Br)cc1	> 35 µM (inactive)
COc1cc(/C=C(/C#N)c2nc3ccccc3[nH]2)ccc1OCC(=O)Nc1ccccc1C	5.91 µM
CCOC(=O)/C(=C\c1ccc(OC(F)F)cc1)C1=Nn2c(nnc2-c2ccc(Cl)cc2)SC1	4.15 µM
COc1ccc(-c2oc(=O)c3cc(OC)c(OC)cc3c2/C=C/c2cccc([N+](=O)[O-])c2)cc1	> 35 µM (inactive)
O=C(COc1ccc(/C=N/NC(=O)c2cc3ccccc3o2)cc1Cl)Nc1ccccc1	9.56 µM
COc1ccccc1-c1cc(C(F)(F)F)nc(S(=O)(=O)CCCC(=O)NC(C)C)n1	25.8 µM
CC(C)N=c1scc(-c2ccco2)n1/N=C/c1ccc(O)c(O)c1	> 35 µM (inactive)
CSC[C@@H]1NC(=S)N(c2ccc(C)cc2)C1=O	> 35 µM (inactive)
O=C(COc1ccc(/C=N/NC(=O)c2cc3ccccc3o2)cc1Br)Nc1ccccc1	28.5 µM
CCCCC1CCC(C(=O)N(CC(C)C)c2c(N)n(Cc3ccccc3)c(=O)[nH]c2=O)CC1 (centres undefined)	8 µM
CC(CCc1ccccc1)NC(=O)c1ccc(NC(=O)c2ccccc2)cc1 (centres undefined)	27.7 µM
CCSc1nnc(NC(=O)c2nc(S(=O)(=O)Cc3ccc(F)cc3)ncc2Cl)s1	> 35 µM (inactive)
CC(C)(C)[C@H](N)C(=O)N[C@H]1CCC2C3CC=C4C[C@@H](O)CC[C@]4(C)C3CC[C@@]21C (some centres undefined)	> 35 µM (inactive)
CCc1nnc(NC(=O)c2nc(S(=O)(=O)Cc3ccccc3)ncc2Cl)s1	> 35 µM (inactive)
COc1ccc(-c2nc(NC(=O)c3n[nH]c(=O)c4ccccc34)sc2C)cc1	> 35 µM (inactive)
Cc1ccc2c(c1)C(=O)C(=O)N2Cc1ccc(Br)cc1	> 35 µM (inactive)
Cc1cc(C)n(-c2nc(Nc3ccccc3C)nc(-n3nc(C)cc3C)n2)n1	32.1 µM
CCOC(=O)COc1ccccc1/C=C\[N+](=O)[O-]	12.2 µM
Cc1ccc(C)c(NC(=S)NC(NC(=O)Cc2cccc3ccccc23)C(Cl)(Cl)Cl)c1 (centres undefined)	12 µM

SMILES	AC50
Cc1cc(C)cc(NC(=O)/C(C#N)=C/c2cn(CC(=O)NCc3ccco3)c3ccccc23)c1	8.84 µM
COC(=O)c1ccc2c(c1)C(C)(C)C(/C=C/c1ccccc1O)=[N+]2C	8.57 µM
Cc1c(CCOC(=O)c2ccc(N3CCOCC3)c([N+](=O)[O-])c2)sc[n+]1CC#N	> 35 µM (inactive)
COc1ccccc1CCNC(C)CCc1ccc(O)cc1 (centres undefined)	> 35 µM (inactive)
CCCc1ccc(OCc2ccc(C(=O)N/N=C/c3cccc([N+](=O)[O-])c3)o2)c(OC)c1	6.35 µM
C/C1=C\[C@@H](C)C/C=C/[C@H]2[C@@H]3O[C@]3(C)[C@@H](C)[C@H]3[C@H](Cc4c[nH]c5ccccc45)NC(=O)[C@]32C(=O)/C=C/C(=O)[C@@H]1O	8.71 µM
COc1cc(SC#N)ccc1N=Cc1c(C)[nH]n(-c2ccc(C)cc2)c1=O	34.5 µM
CCc1nn(-c2cc(Oc3cccc4ccccc34)nc(-c3ccccc3)n2)c(N)c1C#N	> 35 µM (inactive)
COc1ccc(C[C@H]2NC[C@H](O)[C@H]2OC(C)=O)cc1	> 35 µM (inactive)
Cc1ccc(C#N)c(SCC(=O)Nc2nccs2)n1	> 35 µM (inactive)
Cc1ccc(S(=O)(=O)c2nnn3c2nc(Nc2cccc(C)c2)c2ccccc23)cc1	> 35 µM (inactive)
CC(C)c1cccc(-c2ccc3c(c2)S(=O)(=O)c2cccc(C(=O)NC4CCCC4)c2C3=O)c1	> 35 µM (inactive)
O=C(Nc1ccc2oc(-c3ccccc3Cl)nc2c1)c1cncc(Br)c1	30.7 µM
CC(=O)[C@]1(O)Cc2c(O)c3c(c(O)c2[C@@H](O[C@H]2C[C@H](N)[C@H](O)[C@H](C)O2)C1)C(=O)c1ccccc1C3=O	> 35 µM (inactive)
CCOC(=O)/C(=C\c1ccc([N+](=O)[O-])cc1)C(=O)c1cc(C(C)=O)c(Nc2ccccc2)s1	1.46 µM
COc1ccc(NC(=S)NC(NC(=O)/C=C/c2ccccc2)C(Cl)(Cl)Cl)cc1 (centres undefined)	> 35 µM (inactive)
Cc1cc(C)cc(Cn2ncc(Cl)c(Cl)c2=O)c1	> 35 µM (inactive)
Cc1cc(C(=O)CCl)c(C)n1CCc1ccc(Cl)cc1	> 35 µM (inactive)
N#Cc1cccnc1N1CCN(C(=O)c2cccc3c2C(=O)c2ccc(-c4ccc(Cl)c(C(F)(F)F)c4)cc2S3(=O)=O)CC1	> 35 µM (inactive)
CCOC(=O)Cc1csc(/N=C/c2c(O)n(-c3ccc(C)c(C)c3)c(=O)c3ccccc23)n1	9.55 µM
CC1=NNC(=O)/C1=C\c1cn(-c2ccccc2)nc1-c1ccccc1	11.3 µM
CC(C)CCN(C(=O)Cc1ccc(Cl)c(Cl)c1)c1c(N)n(Cc2ccccc2)c(=O)[nH]c1=O	14.6 µM

Source: PubChem BioAssay AID449761 (Broad Institute, 2010)
